Test results as given in ChEMBL document CHEMBL1938337, “Discovery of novel, potent, and selective inhibitors of 3-phosphoinositide-dependent kinase (PDK1)” (J Med Chem, 2011).

How the values were obtained:
[1] = target: T1, Serine/threonine-protein kinase Chk1 (Homo sapiens) (UniProt O14757); test: Inhibition of CHEK1 at 1 uM
T1 sequence (whole entry): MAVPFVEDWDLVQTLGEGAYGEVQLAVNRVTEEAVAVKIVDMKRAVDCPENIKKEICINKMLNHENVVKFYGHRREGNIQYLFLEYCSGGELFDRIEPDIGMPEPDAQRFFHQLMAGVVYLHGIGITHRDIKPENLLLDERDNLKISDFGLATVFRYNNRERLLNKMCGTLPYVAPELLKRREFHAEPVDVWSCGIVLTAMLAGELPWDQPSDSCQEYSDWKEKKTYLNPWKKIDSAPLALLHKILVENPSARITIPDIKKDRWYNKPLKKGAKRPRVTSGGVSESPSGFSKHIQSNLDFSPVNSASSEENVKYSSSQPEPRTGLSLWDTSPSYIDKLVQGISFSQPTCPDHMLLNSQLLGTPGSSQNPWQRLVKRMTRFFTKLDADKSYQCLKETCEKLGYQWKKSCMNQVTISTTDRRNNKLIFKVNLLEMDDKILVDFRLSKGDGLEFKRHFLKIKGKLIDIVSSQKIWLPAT

[2] = target: Calcium/calmodulin-dependent protein kinase type II subunit alpha (Homo sapiens) (UniProt Q9UQM7); test: Inhibition of CAMK2A at 1 uM
Sequence of Calcium/calmodulin-dependent protein kinase type II subunit alpha (Homo sapiens) (Q9UQM7 whole entry): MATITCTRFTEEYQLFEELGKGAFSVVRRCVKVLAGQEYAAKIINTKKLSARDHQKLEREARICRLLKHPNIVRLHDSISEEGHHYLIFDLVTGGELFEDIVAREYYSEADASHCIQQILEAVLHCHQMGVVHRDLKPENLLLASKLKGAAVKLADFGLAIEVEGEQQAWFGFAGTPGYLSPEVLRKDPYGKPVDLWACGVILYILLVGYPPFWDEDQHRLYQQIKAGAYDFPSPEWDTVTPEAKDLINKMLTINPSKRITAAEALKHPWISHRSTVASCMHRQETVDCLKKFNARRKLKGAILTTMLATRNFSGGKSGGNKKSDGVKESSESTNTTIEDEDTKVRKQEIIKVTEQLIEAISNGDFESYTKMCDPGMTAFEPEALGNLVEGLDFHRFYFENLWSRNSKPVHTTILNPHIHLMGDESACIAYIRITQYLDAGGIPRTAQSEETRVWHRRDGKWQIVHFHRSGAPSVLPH

[3] = target: T2, Serine/threonine-protein kinase Nek2 (Homo sapiens) (UniProt P51955); test: Inhibition of NEK2 at 1 uM
T2 sequence (whole entry): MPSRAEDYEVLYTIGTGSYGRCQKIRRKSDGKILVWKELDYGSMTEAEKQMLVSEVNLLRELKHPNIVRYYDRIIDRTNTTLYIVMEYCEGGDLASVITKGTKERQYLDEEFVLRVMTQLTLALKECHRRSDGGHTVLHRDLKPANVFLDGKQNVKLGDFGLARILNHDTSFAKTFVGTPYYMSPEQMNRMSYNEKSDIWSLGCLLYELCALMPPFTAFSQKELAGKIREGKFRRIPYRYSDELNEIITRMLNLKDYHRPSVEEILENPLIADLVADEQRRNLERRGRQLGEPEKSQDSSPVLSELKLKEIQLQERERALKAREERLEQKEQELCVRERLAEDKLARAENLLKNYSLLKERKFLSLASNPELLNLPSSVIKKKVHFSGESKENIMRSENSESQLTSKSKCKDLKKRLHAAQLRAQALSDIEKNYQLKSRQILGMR

[4] = target: T3, Serine/threonine-protein kinase Sgk1 (Homo sapiens) (UniProt O00141); test: Inhibition of SGK at 1 uM
T3 sequence (whole entry): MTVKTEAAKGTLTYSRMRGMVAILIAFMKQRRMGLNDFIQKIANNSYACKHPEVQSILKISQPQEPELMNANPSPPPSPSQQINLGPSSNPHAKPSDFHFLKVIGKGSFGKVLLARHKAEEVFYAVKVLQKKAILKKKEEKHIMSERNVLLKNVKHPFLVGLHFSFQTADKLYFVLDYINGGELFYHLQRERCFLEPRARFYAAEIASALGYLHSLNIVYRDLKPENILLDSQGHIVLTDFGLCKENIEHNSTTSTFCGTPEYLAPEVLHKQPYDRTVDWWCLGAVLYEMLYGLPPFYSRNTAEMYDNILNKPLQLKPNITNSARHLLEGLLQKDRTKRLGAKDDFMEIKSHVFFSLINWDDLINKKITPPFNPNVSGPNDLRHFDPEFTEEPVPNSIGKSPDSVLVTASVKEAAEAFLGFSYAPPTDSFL

[5] = target: Ephrin type-A receptor 2 (Homo sapiens) (UniProt P29317); test: Inhibition of EPHA2 at 1 uM
Sequence of Ephrin type-A receptor 2 (Homo sapiens) (P29317 whole entry): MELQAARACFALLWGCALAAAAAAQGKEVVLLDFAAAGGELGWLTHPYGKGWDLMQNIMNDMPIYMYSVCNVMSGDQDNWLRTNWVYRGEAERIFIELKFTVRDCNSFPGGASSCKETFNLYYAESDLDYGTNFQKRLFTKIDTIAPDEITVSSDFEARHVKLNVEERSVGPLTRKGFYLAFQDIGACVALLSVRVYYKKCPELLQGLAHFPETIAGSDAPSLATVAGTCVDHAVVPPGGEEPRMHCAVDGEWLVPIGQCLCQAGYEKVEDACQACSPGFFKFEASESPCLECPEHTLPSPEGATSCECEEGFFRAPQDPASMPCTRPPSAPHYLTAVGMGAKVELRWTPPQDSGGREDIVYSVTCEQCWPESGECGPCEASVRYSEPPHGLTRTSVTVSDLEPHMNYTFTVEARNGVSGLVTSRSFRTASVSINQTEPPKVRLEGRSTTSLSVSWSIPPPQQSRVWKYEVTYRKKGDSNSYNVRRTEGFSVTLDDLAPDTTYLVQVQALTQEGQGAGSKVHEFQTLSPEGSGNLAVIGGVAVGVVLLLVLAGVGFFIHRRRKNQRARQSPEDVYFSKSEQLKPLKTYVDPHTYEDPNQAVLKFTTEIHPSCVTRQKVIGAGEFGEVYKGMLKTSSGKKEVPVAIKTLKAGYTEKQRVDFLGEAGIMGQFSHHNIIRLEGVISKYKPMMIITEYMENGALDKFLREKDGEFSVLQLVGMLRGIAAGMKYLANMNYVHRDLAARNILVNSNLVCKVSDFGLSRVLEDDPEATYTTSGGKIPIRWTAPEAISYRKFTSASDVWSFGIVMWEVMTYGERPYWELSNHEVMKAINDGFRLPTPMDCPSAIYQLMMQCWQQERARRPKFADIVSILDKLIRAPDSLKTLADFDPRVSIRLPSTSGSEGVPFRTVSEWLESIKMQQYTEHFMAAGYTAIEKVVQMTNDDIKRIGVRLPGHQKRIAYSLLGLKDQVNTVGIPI

[6] = target: Serine/threonine-protein kinase mTOR (Homo sapiens, UniProt P42345); test: Inhibition of GST-tagged mTOR assessed as phosphorylation at Thr46 in GFP-4E-BP1 substrate by TR-FRET assay
Method in brief: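 GST-tagged mTOR (aa 1360-2549) at 1 nM, with 0.4 μM GFP-4E-BP1 and 40 μM ATP. Buffer: 50 mM Hepes pH 7.4, 10 mM MgCl2, 1 mM EGTA, 0.01% Tween-20, at about 22 °C. A terbium anti-phospho-Thr46 antibody was added at the end, and the read-out was TR-FRET. Duplicate data fitted by nonlinear regression. Concentrations are final.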

[7] = target: Mitogen-activated protein kinase kinase kinase kinase 4 (Homo sapiens) (UniProt O95819); test: Inhibition of MAP4K4 at 1 uM
Sequence of Mitogen-activated protein kinase kinase kinase kinase 4 (Homo sapiens) (O95819 2-1239 limits assumed): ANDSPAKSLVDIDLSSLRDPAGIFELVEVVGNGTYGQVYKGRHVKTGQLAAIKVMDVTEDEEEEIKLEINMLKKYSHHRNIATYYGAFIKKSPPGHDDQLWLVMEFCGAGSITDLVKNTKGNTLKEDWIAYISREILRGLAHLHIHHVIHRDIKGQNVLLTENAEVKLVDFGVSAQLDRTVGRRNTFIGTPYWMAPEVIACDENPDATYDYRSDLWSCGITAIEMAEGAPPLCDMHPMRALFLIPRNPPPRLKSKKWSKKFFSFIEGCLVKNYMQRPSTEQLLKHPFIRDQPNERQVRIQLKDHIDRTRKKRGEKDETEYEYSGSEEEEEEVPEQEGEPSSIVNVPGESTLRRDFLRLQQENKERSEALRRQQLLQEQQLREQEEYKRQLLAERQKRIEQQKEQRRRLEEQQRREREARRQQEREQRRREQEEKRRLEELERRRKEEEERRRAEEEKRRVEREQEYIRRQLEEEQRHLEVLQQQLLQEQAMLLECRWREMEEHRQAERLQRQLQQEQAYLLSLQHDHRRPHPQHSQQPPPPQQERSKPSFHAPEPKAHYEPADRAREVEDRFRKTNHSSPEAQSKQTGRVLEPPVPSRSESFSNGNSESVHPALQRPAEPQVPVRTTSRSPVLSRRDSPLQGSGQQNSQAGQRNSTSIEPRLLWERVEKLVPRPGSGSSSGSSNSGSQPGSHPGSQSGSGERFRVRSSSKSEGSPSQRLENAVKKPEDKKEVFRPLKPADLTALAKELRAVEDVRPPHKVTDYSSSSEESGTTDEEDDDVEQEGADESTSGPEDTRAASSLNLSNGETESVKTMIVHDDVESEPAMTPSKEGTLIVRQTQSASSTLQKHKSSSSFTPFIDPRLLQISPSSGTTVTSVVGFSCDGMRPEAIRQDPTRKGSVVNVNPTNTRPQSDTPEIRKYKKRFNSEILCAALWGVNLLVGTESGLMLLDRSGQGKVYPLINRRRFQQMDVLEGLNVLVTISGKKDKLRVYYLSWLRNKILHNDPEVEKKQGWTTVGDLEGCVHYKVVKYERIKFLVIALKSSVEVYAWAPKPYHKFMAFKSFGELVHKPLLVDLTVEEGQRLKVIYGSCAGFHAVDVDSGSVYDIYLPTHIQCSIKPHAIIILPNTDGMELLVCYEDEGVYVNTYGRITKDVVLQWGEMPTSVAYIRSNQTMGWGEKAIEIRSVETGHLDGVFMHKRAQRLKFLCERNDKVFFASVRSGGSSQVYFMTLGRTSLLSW

[8] = target: T4, Serine/threonine-protein kinase 3 (Homo sapiens) (UniProt Q13188); test: Inhibition of STK3 at 1 uM
T4 sequence (whole entry): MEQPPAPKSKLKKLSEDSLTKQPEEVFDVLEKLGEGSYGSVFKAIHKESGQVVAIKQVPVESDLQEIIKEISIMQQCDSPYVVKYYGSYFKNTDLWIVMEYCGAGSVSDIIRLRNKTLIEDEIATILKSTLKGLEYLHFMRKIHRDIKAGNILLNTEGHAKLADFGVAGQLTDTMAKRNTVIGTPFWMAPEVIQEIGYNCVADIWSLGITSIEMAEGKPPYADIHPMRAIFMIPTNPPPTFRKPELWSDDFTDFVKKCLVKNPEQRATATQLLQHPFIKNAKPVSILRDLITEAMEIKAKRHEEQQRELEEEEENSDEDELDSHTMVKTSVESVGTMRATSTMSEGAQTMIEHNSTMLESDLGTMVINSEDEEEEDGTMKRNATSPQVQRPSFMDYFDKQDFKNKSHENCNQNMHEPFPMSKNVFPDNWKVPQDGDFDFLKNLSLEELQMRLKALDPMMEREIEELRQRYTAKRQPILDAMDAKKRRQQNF

Row | SMILES | inhibition [1] [%] | inhibition [2] [%] | inhibition [3] [%] | inhibition [4] [%] | inhibition [5] [%] | Ki [6] [nM] | inhibition [7] [%] | inhibition [8] [%]
1 | CC(=O)N1CC[C@@H](Nc2cncc(C(=O)c3cn(C(C)C)c4ncnc(N)c34)n2)[C@H]1c1ccc(F)cc1 | 24 | 73 | -2 | 61 | 1 | 2600 | 50 | 12
2 | CC(=O)N1CC[C@@H](Nc2cncc(C(=O)c3cn(C(C)C)c4ncnc(N)c34)n2)[C@H]1c1ccccc1 | 7 | 32 | -3 | 30 | 3 | 3900 | 23 | 0
3 | CC(C)n1cc(C(=O)c2cncc(N[C@@H]3CCN(C=O)[C@@H]3c3ccc(F)cc3)n2)c2c(N)ncnc21 | 38 | 62 | 3 | 48 | 7 | 2800 | 57 | 13
